Test results reported in ChEMBL document CHEMBL1177748, “Homo- and heptanor-sterols and tremulane sesquiterpenes from cultures of Phellinus igniarius” (2010).
Calls of active or inactive are those of the source. The calls are words filed in the database; no cut-off is given here.

Biological target: T1, Tyrosine-protein phosphatase non-receptor type 1 (Homo sapiens) (UniProt P18031)
T1 sequence (whole entry): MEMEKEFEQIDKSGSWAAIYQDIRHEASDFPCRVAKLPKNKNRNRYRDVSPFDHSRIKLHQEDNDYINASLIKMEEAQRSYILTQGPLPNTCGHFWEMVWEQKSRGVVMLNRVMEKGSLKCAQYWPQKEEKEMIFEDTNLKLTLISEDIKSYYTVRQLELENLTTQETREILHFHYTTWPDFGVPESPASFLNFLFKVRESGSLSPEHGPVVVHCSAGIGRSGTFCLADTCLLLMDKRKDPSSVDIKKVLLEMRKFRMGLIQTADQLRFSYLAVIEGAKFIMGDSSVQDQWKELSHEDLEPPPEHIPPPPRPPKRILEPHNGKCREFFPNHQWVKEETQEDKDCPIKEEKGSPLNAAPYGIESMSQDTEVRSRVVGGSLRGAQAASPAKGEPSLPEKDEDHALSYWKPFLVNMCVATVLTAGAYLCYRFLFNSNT
Test: Inhibition of PTB1B at 10 uM
Conditions: not given

| inhibition | Compound |
| --- | --- |
| inactive | CC1(C)OCC2=CC[C@H]3C(C)(C)[C@@H](O)CC[C@]3(C)[C@H]2CO1 |
| inactive | C[C@H]1CC[C@H](CO)[C@H](CO)C2=C[C@@](C)(CO)C[C@H]21 |
| inactive | C[C@H]1CCC2=C(COC2=O)[C@@]2(O)CC(C)(C)C[C@@H]12 |
| inactive | C[C@H]1CC[C@H](CO)[C@H](CO)C2=C[C@](C)(CO)C[C@H]21 |

System: Human immunodeficiency virus 1
Test: Antiviral activity against HIV1 assessed as inhibition of viral replication at 10 uM
Assay type: functional, organism-based
Conditions: not given

| Compound | inhibition |
| --- | --- |
| CC1(C)OCC2=CC[C@H]3C(C)(C)[C@@H](O)CC[C@]3(C)[C@H]2CO1 | inactive |
| C[C@H]1CC[C@H](CO)[C@H](CO)C2=C[C@@](C)(CO)C[C@H]21 | inactive |
| C[C@H]1CCC2=C(COC2=O)[C@@]2(O)CC(C)(C)C[C@@H]12 | inactive |
| C[C@H]1CC[C@H](CO)[C@H](CO)C2=C[C@](C)(CO)C[C@H]21 | inactive |

System: PC-12
Test: Neuroprotective activity against glutamate-induced neurotoxicity in rat PC12 cells at 10 uM
Assay type: functional, cell-based
Conditions: not given

| Compound | inhibition |
| --- | --- |
| CC1(C)OCC2=CC[C@H]3C(C)(C)[C@@H](O)CC[C@]3(C)[C@H]2CO1 | inactive |
| C[C@H]1CC[C@H](CO)[C@H](CO)C2=C[C@@](C)(CO)C[C@H]21 | inactive |
| C[C@H]1CCC2=C(COC2=O)[C@@]2(O)CC(C)(C)C[C@@H]12 | inactive |
| C[C@H]1CC[C@H](CO)[C@H](CO)C2=C[C@](C)(CO)C[C@H]21 | inactive |

Species: Rattus norvegicus
Test: Inhibition of platelet-activating factor-induced beta-glucuronidase release in rat PMNC at 10 uM
Assay type: functional
Conditions: not given

| Compound | inhibition |
| --- | --- |
| CC1(C)OCC2=CC[C@H]3C(C)(C)[C@@H](O)CC[C@]3(C)[C@H]2CO1 | inactive |
| C[C@H]1CC[C@H](CO)[C@H](CO)C2=C[C@@](C)(CO)C[C@H]21 | inactive |
| C[C@H]1CCC2=C(COC2=O)[C@@]2(O)CC(C)(C)C[C@@H]12 | inactive |
| C[C@H]1CC[C@H](CO)[C@H](CO)C2=C[C@](C)(CO)C[C@H]21 | inactive |

System: Liver microsomes
Test: Antioxidant activity against Fe2+-cystine induced lipid peroxidation in rat liver microsomes at 10 uM
Assay type: functional
Conditions: Microsome

| Compound | inhibition |
| --- | --- |
| CC1(C)OCC2=CC[C@H]3C(C)(C)[C@@H](O)CC[C@]3(C)[C@H]2CO1 | inactive |
| C[C@H]1CC[C@H](CO)[C@H](CO)C2=C[C@@](C)(CO)C[C@H]21 | inactive |
| C[C@H]1CCC2=C(COC2=O)[C@@]2(O)CC(C)(C)C[C@@H]12 | inactive |
| C[C@H]1CC[C@H](CO)[C@H](CO)C2=C[C@](C)(CO)C[C@H]21 | inactive |

System: Thoracic aorta
Test: Vasodilating activity in Langendorff-perfused Sprague-Dawley rat thoracic aorta assessed as relaxation of phenylephrine-induced vasoconstriction at 10 uM relative to untreated control
Assay type: functional
Set-up: scale not given: the % may be the effect or the level left
Conditions: not given
How it was run: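 Thoracic aortic rings were taken from Langendorff-perfused Sprague-Dawley rats weighing 200 ± 20 g. Rings were precontracted with phenylephrine, and isotonic tension was recorded. Compounds were tested at 10^-5 M. The relaxing rate was expressed as a percentage relative to the blank control.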

| Compound | Activity [%] |
| --- | --- |
| CC1(C)OCC2=CC[C@H]3C(C)(C)[C@@H](O)CC[C@]3(C)[C@H]2CO1 | 32.1 |
| C[C@H]1CC[C@H](CO)[C@H](CO)C2=C[C@@](C)(CO)C[C@H]21 | 45.4 |
| C[C@H]1CCC2=C(COC2=O)[C@@]2(O)CC(C)(C)C[C@@H]12 | 46.6 |
| C[C@H]1CC[C@H](CO)[C@H](CO)C2=C[C@](C)(CO)C[C@H]21 | 35.7 |
| COc1ccc(CCN(C)CCCC(C#N)(c2ccc(OC)c(OC)c2)C(C)C)cc1OC (stereo not given) [VERAPAMIL] | 83.3 |
